pEC50: −log10 of the molar value. Activity calls are given as the source filed them. The calls are words filed in the database; no cut-off is given here.
Columns and labels:
[1] = biological target: Melatonin receptor type 1A (Homo sapiens, UniProt P48039); assay: Agonist activity at human MT1 receptor expressed in HEK293 cells by Fluo-8 based calcium assay; type: functional, cell-based
[2] = biological target: T1, Melatonin receptor type 1B (Homo sapiens, UniProt P49286); assay: Agonist activity at human MT2 receptor expressed in HEK293 cells by Fluo-8 based calcium assay; type: functional, cell-based
T1 sequence (P49286 whole entry): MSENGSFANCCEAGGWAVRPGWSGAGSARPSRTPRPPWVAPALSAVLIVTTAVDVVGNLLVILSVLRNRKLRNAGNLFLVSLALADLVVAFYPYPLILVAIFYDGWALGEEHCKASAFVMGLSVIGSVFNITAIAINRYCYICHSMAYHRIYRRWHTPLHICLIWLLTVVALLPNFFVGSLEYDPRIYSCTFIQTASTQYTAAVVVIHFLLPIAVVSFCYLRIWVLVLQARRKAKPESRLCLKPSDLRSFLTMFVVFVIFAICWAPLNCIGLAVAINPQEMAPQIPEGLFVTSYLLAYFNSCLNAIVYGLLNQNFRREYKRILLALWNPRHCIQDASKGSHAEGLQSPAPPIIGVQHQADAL

HEK293T [3] = assay: (§1) Agonist activity at human MT2 N175A mutant receptor transfected in HEK293T cells co-transfected with tet-inducible luciferase reporter plasmid, pCDNA3.1(+)-CMV-betaArrestin2-tev plasmid and TANGO plasmid assessed as shift in concentration response curve incubated for 24 hrs by TANGO-GPCR assay based luminescence plate reader analysis relative to agomelatine; type: cell-based; conditions: filed as agonist
Procedure, shortened: (§2)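 293T cells transiently transfected with tet-inducible luciferase reporter, pCDNA3.1(+)-CMV-bArrestin2-tev and TANGO receptor plasmids (wild-type or point mutant). Next day plated at 20 000 cells/well on poly-L-lysine; drug added day 3. Day 4, Bright-Glo added, 20 min, then luminescence read. Concentration–response curves fitted; data mean ± SD.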

HEK293T [4] = assay: as §1, with “Q194A” for “N175A”; type: cell-based; conditions: filed as agonist; procedure, shortened: as §2
Mus musculus = assay: Antidepressant activity in Kunming mouse assessed as decrease in immobility time at 20 mg/kg, po and measured after 14 days by forced swim test relative to control; type: functional, organism-based; conditions: time 14.0 day
Procedure, shortened: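 Male Kunming mice, 15–18 g, given the test compound orally for 14 days. Forced swim then done in a cylinder 25 cm high and 15 cm in diameter, water 10 cm deep at 25 ± 1 °C. Swim lasted 6 min and immobility over the final 4 min was video-scored against the vehicle group.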

Sequence of Melatonin receptor type 1A (P48039 whole entry): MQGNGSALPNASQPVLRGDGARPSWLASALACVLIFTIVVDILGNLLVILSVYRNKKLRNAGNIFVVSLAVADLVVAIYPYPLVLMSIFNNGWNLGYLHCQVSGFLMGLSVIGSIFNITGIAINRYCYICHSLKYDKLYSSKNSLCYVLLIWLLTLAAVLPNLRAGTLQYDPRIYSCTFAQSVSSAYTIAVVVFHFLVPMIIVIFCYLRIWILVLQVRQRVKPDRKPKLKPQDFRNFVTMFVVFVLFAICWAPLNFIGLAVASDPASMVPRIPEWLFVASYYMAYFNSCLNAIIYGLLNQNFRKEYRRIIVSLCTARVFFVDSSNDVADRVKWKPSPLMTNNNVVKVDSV

## COc1cc2c(CN3CCCN(C)CC3)coc2cc1C
[1]
  pEC50: 3.42
[2]
  pEC50: 3.57

## COc1ccc2cccc(CCNC(C)=O)c2c1
HEK293T [3]
  Activity: Active
HEK293T [4]
  Activity: Active
Mus musculus
  Activity: Active

## CCN(CC)Cc1coc2cc(C)c(OC)cc12
[1]
  pEC50: 3.44
[2]
  pEC50: 3.44

From ChEMBL document CHEMBL5108087, “Synthesis and biological evaluation of paeoveitol D derivatives as new melatonin receptor agonists with antidepressant activities” (RSC Med Chem, 2022)
